Laboratory results taken from PubChem BioAssay AID588679 (Southern Research Specialized Biocontainment Screening …, 2011).
Calls of active or inactive are those of the source.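 The calls were made as follows: active = inhibition of 30% or more at any tested concentration; inactive = the rest.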

Target: M17 leucyl aminopeptidase (Plasmodium falciparum 3D7)
Assay: Inhibition of P. falciparum M17 aminopeptidase – biochemical, QFRET, counter-screen for PfM18AAP inhibitor project, dose response (AID 588679)
Details: recombinant PfM17LAP, H-Leu-NHMec fluorogenic cleavage
Outline: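 Replication: each concentration tested in triplicate; system: purified recombinant Plasmodium falciparum M17 leucine aminopeptidase; medium: Tris buffer pH 7.5 with 2 mM CoCl2, 2% DMSO; measured by: fluorescence, ex 370 nm, em 460 nm; times: 90 min reaction, room temperature; read-out basis: percent inhibition normalized to controls, IC50 from logistic fit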

Compound	inhibition (at 100 µM (top of the series))	IC50 [µM]	also measured
COc1cccc(CCNc2c3ccccc3nc3ccccc23)c1	inactive	–	–
COc1ccc(CCNc2ccnc3ccccc23)cc1OC	inactive	–	–
O=C(c1ccco1)N1CCN(Cc2cc(=O)c(O)c[nH]2)CC1	inactive	–	–
COc1ccc(CNc2c3ccccc3nc3ccccc23)cc1OC	inactive	–	–
COc1ccc(CCNc2c3c(nc4ccccc24)CCCC3)cc1OC	inactive	–	–
COc1ccc(CCNc2cccc3ccccc23)cc1OC	inactive	–	–
Oc1ccc(CCNc2c3ccccc3nc3ccccc23)cc1	inactive	–	–
O=C(c1ccco1)N1CCN(Cc2cc(=O)c(O)co2)CC1	inactive	–	–
COc1ccc(CCN(C)c2ccnc3ccccc23)cc1OC	inactive	–	–
CCC(C)C(=O)Nc1ccccc1N (configuration not stated)	inactive	–	–
COc1ccc(CCNc2c3ccccc3nc3ccccc23)cc1OC	inactive	–	–
COc1ccc(CCCNc2c3ccccc3nc3ccccc23)cc1OC	inactive	–	–
O=C(O)CCCCNc1c2ccccc2nc2ccccc12	–	–	inhibition (at 50 µM (top of the series)): inactive
COc1ccc(CCN(C)CCc2ccccc2)cc1OC	inactive	–	–
COc1ccc(CCNc2ccncc2)cc1OC	inactive	–	–
Cc1c(O)c(=O)ccn1CCNc1c2ccccc2nc2ccccc12	inactive	–	–
COc1ccc2c(c1)C(=O)C(N)CC2 (configuration not stated)	inactive	–	–

Compound	inhibition (at 100 µM (top of the series))	IC50 [µM]	also measured
COc1ccc(-c2nc(-c3ccccc3)c(-c3ccccc3)[nH]2)cc1OC	inactive	–	–
COc1ccc(CCC(=O)O)cc1OC	inactive	–	–
NCCNc1c2ccccc2nc2ccccc12	inactive	–	–
COc1ccc(CCN(C)c2ccncc2)cc1OC	inactive	–	–
COc1ccc(CCNC2CCN(C)CC2)cc1OC	inactive	–	–
Cc1c(OCc2ccccc2)c(=O)ccn1CCNc1c2ccccc2nc2ccccc12	inactive	–	–
O=C(O)CCCNc1c2ccccc2nc2ccccc12	–	–	inhibition (at 50 µM (top of the series)): inactive
NCc1cc2c3c(c(=O)oc2c(O)c1O)CCC3	inactive	–	–
COc1ccc(CCN2CCc3ccccc3C2)cc1OC	inactive	–	–
O=c1cc(CN2CCN(Cc3ccccc3)CC2)c2ccc(O)c(O)c2o1	–	94	–
COc1ccc(CCNc2cncc3ccccc23)cc1OC	inactive	–	–
O=c1cc(CO)oc(CN2CCCCC2)c1O	inactive	–	–
COc1ccc(CCNC2CCN(Cc3ccccc3)CC2)cc1OC	inactive	–	–
O=C1c2ccc3c4c(ccc(c24)C(=O)N1O)CC3	inactive	–	–
COc1ccc(CCN2CCN(C)CC2)cc1OC	inactive	–	–
COc1ccc(CCNc2ccc3ccccc3c2)cc1OC	inactive	–	–

Further lines, with some results ahead:

inhibition (at 100 µM (top of the series))	IC50 [µM]	Compound	also measured
–	29.4	CC(C)(C)C(=O)OCc1nc(-c2ccc(O)c(O)c2)cs1	–
–	35.3	O=c1ccc2cc(O)c(O)cc2o1	–
–	25.3	Cc1nc(NCCc2ccc(O)c(O)c2)c2c3c(sc2n1)CCC3	–
–	26.6	Oc1ccc(CCNc2cncc3ccccc23)cc1O	–
–	37	O=C1OCCN1CCc1nc(-c2ccc(O)c(O)c2)cs1	–
–	69.2	Cc1c(-c2ccccc2)[nH]c(-c2ccc(O)c(O)c2)[n+]1O	–
–	31.4	Nc1cc(C(=O)c2ccccc2)ccc1O	–
–	58.6	Oc1ccc(CCN2CCc3ccccc3C2)cc1O	–
–	61.8	Oc1ccc(CCNc2c3c(nc4ccccc24)CCCC3)cc1O	–
–	26.9	Oc1ccc(CCNc2cccc3ccccc23)cc1O	–
inactive	–	COc1cccc(-c2nc(-c3ccc(OC)c(OC)c3)cs2)c1	–
–	22	Oc1ccc(-c2csc(Cc3cc4ccccc4[nH]3)n2)cc1O	–
inactive	–	CCC(C)C(=O)Nc1ccccc1O (configuration not stated)	–
–	39.7	Oc1ccc(CCNc2ccc3ccccc3c2)cc1O	–
–	18	CN(CCc1ccc(O)c(O)c1)c1ccnc2ccccc12	–
inactive	–	COc1ccc(-c2csc(-c3ccccc3)n2)cc1OC	–
–	37.6	CCC(C)c1ccc(N)c(O)c1 (configuration not stated)	–
–	20	O=S1(=O)c2ccccc2-c2cc(-c3nc(-c4ccc(O)c(O)c4)[nH]c3-c3ccccc3)ccc21	–
–	23.5	CCOc1cccc(-c2nc(-c3ccc(O)c(O)c3)cs2)c1	–
inactive	–	COc1ccc(CC(=O)O)cc1OC	–
–	21.1	Cc1ccc(-c2nc(-c3ccc(O)c(O)c3)cs2)cc1	–
inactive	–	Oc1ccc(CCCNc2c3ccccc3nc3ccccc23)cc1O	–
inactive	–	COc1ccc(-c2csc(-c3ccccc3OC)n2)cc1OC	–
–	46.8	Oc1ccc(CCNC(c2ccccc2)c2ccccc2)cc1O	–
